# Only some compounds are listed: those with a hit (about 7.4% of all), similar ones and a draw of the others.
# S1P3 agonist – agonists of human S1P3 receptor; Q99500; activation, % at 4.5 µM; hit rate 0.1% among 60,000; S1P3 NFAT-BLA reporter cells, agonism, FRET ratio; relative to 1 µM S1P, basal subtracted;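 active = activation above the screen-wide mean plus 3 SD, cut at about 4.5% in these data, passing the limit was not always enough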
#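 Material: Human S1P3 NFAT-BLA reporter CHO cells | Incubation: Overnight plating, 4 h compound 37 °C, 2 h substrate RT | Signal: FRET β-lactamase substrate fluorescence, excitation 405 nm, 460/535 nm emission ratio, background-subtracted | Compound: 4.5 µM final, single dose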
# Jurkat tox 60K – reduces viability or proliferation of Jurkat cells | Jurkat E6.1 viability, ATP luminescence, 48 h | inhibition, % at 4 µM | hit rate 1.2% among 56,000;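 active = inhibition above the mean inhibition of all tested compounds plus 3 SD, cut at about 28% in these data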
# S1P1 ag pot – agonists and agonism potentiators of human S1P1 receptor. P21453. S1P1 CRE-bla cells, forskolin, beta-lactamase FRET, potentiator mode; S1P1 agonist co-added at EC20, 2 nM; 100% = saturating reference agonist, 0% = basal. activation, % at 9.5 µM. hit rate 0.57% among 56,000. AID 449;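 active = activation above a cutoff set at the mean activation of all tested compounds plus 3 SD, cut at about 54% in these data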;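 note: forskolin at 4 µM as EC80 and the EC20 agonist is SEW2871; 100% = SEW2871 at its EC100 plus forskolin at EC80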
# M1 agonist – M1 muscarinic receptor agonism | CHO-M1 cells, Fluo-4 calcium fluorescence, agonist mode; stronger effect = higher value | B-score at 10 µM | hit rate 3% among 64,000;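 active = fluorescence rise, raw or as B-score row- and column-corrected plate score, outside the 99.7% band of its plate's samples, either direction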
# M1 antag – antagonists of rat M1 muscarinic receptor; CHO-M1 cells, Fluo-4 calcium, ACh EC80 antagonist mode; stronger effect = lower value; P08482; B-score at 10 µM; AID 628; hit rate 3.4% among 64,000;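 active = calcium fluorescence response, raw or row-and-column corrected B-score, differing from the plate sample mean either way at a set confidence level, mostly lower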
# JNK3 inh – blocks human JNK3 kinase activity; hit rate 0.61% among 60,000; AID 746; purified JNK3 kinase activity, HTS; inhibition, % at 8 µM; P53779; in the data active = inhibition above about 17%;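 note: 0% = DMSO and 100% = reference inhibitor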
# M1 ag confirm – rat M1 muscarinic agonism, confirmation; shares compounds with M1 agonist; CHO-M1 cells, Fluo-4 calcium fluorescence, agonist mode; actives lie on both sides; fluorescence change (max-min) at 10 µM; hit rate 19% among 1,700; AID 1488;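 active = fluorescence change differs from the solvent-only DMSO control mean at a set confidence level in both duplicate runs; inconclusive = differs from solvent-only control mean in just one of two runs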;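 note: an EC20 dose of acetylcholine follows compound addition during the same imaging run; raw fluorescence intensity difference in instrument units with no normalization to controls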
# M4 agonist ctr – activates rat M4 receptor in counter-screen for M1 agonists; fluorescence change (max-min) at 10 µM; hit rate 9% among 1,700; shares compounds with M1 agonist; CHO M4/Gqi5 cells, Fluo-4 calcium fluorescence, agonist mode; actives lie on both sides; AID 1741;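 active = fluorescence change differing from the plate's solvent-only control wells at 99.7% confidence in both duplicates, whether higher or lower; inconclusive = differs from solvent controls in only one of two duplicates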
# Target sequence (P08485 whole entry, looked up): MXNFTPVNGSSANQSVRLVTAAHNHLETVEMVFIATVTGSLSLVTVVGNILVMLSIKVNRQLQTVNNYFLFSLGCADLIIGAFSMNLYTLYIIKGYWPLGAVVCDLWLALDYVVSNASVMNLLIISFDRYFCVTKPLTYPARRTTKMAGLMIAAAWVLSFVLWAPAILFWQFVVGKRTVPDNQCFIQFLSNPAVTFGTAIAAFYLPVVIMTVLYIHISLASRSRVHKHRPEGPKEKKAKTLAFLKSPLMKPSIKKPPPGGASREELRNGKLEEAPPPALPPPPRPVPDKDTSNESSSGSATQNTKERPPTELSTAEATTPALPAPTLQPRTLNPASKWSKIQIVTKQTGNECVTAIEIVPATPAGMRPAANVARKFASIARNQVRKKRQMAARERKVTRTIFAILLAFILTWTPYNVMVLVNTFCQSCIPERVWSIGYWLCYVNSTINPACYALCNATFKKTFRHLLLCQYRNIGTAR
# Starred values were filed as active, the others as inactive; ? = inconclusive; . = no result shown.
SMILES,S1P3 agonist,Jurkat tox 60K,S1P1 ag pot,M1 agonist,M1 antag,JNK3 inh,M1 ag confirm,M4 agonist ctr
CCCn1nnnc1SCC(=O)NCc1ccc2c(c1)OCO2,-1,0,22,3*,-0.13,-3,-11,-22
Oc1c(/C=N/c2ncn[nH]2)ccc2ccccc12,-1,3,-7,4.9*,-0.045,-2,22,?
CCN(CC)c1ccc2cc(NC(=O)CCC(=O)O)c(=O)oc2c1,-2,-7,58*,289*,-1.6*,-14,1953*,1754*
CCOc1ccc(C(=O)NCCC(=O)NCCCC(=O)O)cc1,0,-3,-24,1.7,-0.068,3,.,.
O=C(OCC#CCSc1nnc(-c2cccc3ccccc23)o1)c1cccs1,-1,10,-5,18*,-1.1,-5,?,-30
COc1ccc(C2CCCN2C(=O)Nc2ccc(F)cc2)cc1OC (stereo not drawn),0,0,-13,-0.09,0.57,-5,.,.
CC(=O)c1c(C)[nH]c(C(=O)N2CCN(C(=O)c3ccco3)CC2)c1C,1,3,9,-0.14,0.19,8,.,.
O=c1[nH]c(Nc2ccccc2)cc2ccccc12,-1,2,-21,5.5*,-0.37,-3,?,43
Cc1onc(-c2ccccc2Cl)c1C(=O)NCCn1c(C)cc2ccccc21,0,6,17,-0.36,0.24,1,.,.
COc1ccc(-c2nnc(SCC(=O)NC(=O)NCc3ccco3)o2)cc1,.,.,.,-0.34,-0.014,.,.,.
Cc1ccccc1C(=O)N1CCN(c2ccc(NC(=O)c3ccco3)cc2Cl)CC1,-1,4,17,2.9*,-0.18,-1,?,-94
O=C(NCc1ccccc1)N(Cc1nc2ccccc2c(=O)[nH]1)C1CCCC1,-1,6,10,4.2*,-0.3,6,-12,-17
Cc1cccc(N2CCN(C(=O)c3ccc(CS(=O)(=O)c4ccccc4C)o3)CC2C)c1 (stereo not drawn),-2,94*,6,9.2*,-2.2*,2,?,-30
Cc1ccc(C)c(N2CCN(C(=O)c3ccc(CS(=O)(=O)c4ccccc4C)o3)CC2)c1,-1,40*,10,2.8*,-1.2,-2,-19,-28
c1ccc2c(c1)nc(N1CCOCC1)c1nnnn12,1,0,-17,6.4*,0.33,2,33,20
CC(CN1CCOCC1)(NS(=O)(=O)c1ccccc1)c1ccccc1 (stereo not drawn),2,-2,4,18*,-0.089,4,?,-37
CCC(=O)Nc1ccccc1C(=O)N1CCOCC1,-1,1,.,-0.03,0.46,1,.,.
CCOC(=O)N1CCC(NC(=O)c2cc(C)c3c(C)nn(-c4ccccc4)c3n2)CC1,2,6,-11,1.9,0.0031,-1,.,.
COc1ccc(-c2nnc3sc(-c4ccco4)nn23)cc1OC,-1,1,-11,4.3*,-0.29,0,-17,-44
CCc1ccc(NC(=O)CNS(=O)(=O)c2c(C)noc2C)cc1,0,-4,10,-0.58,0.9,6,.,.
CCn1c(N2CCC(Cc3ccccc3)CC2)nc2c1c(=O)[nH]c(=O)n2C,-1,12,-23,5.4*,-0.9,1,?,-84
c1ccc(-n2ncc3c(NCc4ccco4)ncnc32)cc1,-1,26,.,1.3,0.2,20*,.,.
O=C(CCCn1nnc(-c2cccnc2)n1)c1ccc(F)cc1,0,1,-8,0.81,-0.023,3,.,.
COc1ccccc1S(=O)(=O)Cc1ccc(C(=O)N2CCN(c3cccc(Cl)c3)CC2)o1,-1,81*,18,9.5*,-0.99,-7,-26*,-51
CC1CCCN(c2nc3c(c(=O)[nH]c(=O)n3C)n2CCCc2ccccc2)C1 (stereo not drawn),.,.,.,3.7,-0.039,.,.,.
SMILES,S1P3 agonist,Jurkat tox 60K,S1P1 ag pot,M1 agonist,M1 antag,JNK3 inh,M1 ag confirm,M4 agonist ctr
Cc1ccc(-c2nnn(CC(=O)Nc3ccccc3N3CCOCC3)n2)cc1,0,1,-17,0.19,-0.02,1,.,.
CCN(CC)S(=O)(=O)c1ccc(/C(O)=C2/C(=O)C(=O)N(CCOC)C2c2ccccc2)cc1 (stereo not drawn),0,0,15,33*,-0.92,-1,-21,-27
COc1cc(N2C(=O)NC3CC2(C)Oc2ccccc23)cc(OC)c1OC (stereo not drawn),2,2,-1,0.016,-0.58,-3,.,.
Cc1ccc(NC(=O)c2oc3ccccc3c2NC(=O)c2ccc3c(c2)OCO3)cc1,2,-2,-12,0.36,-0.36,4,.,.
COc1ccccc1OCC(=O)N(Cc1nc(-c2ccc(Cl)cc2)no1)C(C)C,0,2,-19,-0.17,-0.64,-3,.,.
CCSc1nnc(NC(=O)C2CCCN(S(=O)(=O)c3cnc[nH]3)C2)s1 (stereo not drawn),0,-2,-30,0.0076,-0.097,2,.,.
CCC(=O)Nc1cc(C(F)(F)F)ccc1N1CCOCC1,-1,-12,-15,0.5,2,-7,.,.
COC(=O)c1ccc(-n2nnnc2SCc2ccccc2OC)cc1,0,9,12,-0.52,-0.47,0,.,.
CC(C)OC(=O)c1cn(-c2ccccc2)nc1-c1ccco1,-1,-8,.,4.4*,-1.1,1,-16,-40
CCOC(=O)c1nnc2cc(-c3ccc(Br)cc3)nn2c1C,-1,-8,-5,-0.63,0.18,7,.,.
COCCN1Cc2cccc(C(=O)NCc3ccccn3)c2C1=O,-1,-6,-14,0.12,0.038,0,.,.
O=C(c1ccc(CNc2c(N3CCCC3)c(=O)c2=O)cc1)N1CCc2ccccc2C1,2,-4,-27,0.019,0.37,1,.,.
CC(CN1CCOCC1)OC(=O)c1ccc(Br)cc1 (stereo not drawn),-1,-1,-14,34*,-0.59,-2,?,-35
CC(=NCCN1CCOCC1)C1=C(O)c2ccccc2C1=O,-1,0,-14,0.021,-0.11,11,.,.
COc1ccccc1NC(=O)C1=C(C)Nc2nc(-c3cccs3)nn2C1c1cccc(O)c1 (stereo not drawn),-1,3,7,8.5*,-1.3,-2,?,?
COc1nc2c(C)cccc2cc1-c1noc(-c2ccncc2)n1,0,4,13,1.2,0.11,-10,.,.
CC1(C)CC(=O)C2=C(C1)N(c1cccc(O)c1)C1=C(C2)C(=O)CC(C)(C)C1,-1,5,8,22*,-0.53,2,221*,170*
CCCCc1cc(O)c(CCCC)c(O)c1,0,2,-48,37*,-3.3*,5,275*,320*

# Screens (PubChem)
